Where “and” joins values, the source holds several entries; their conditions need not be identical. Identical values can stand only once.
Tested on: U2OS
Assay: Multiplex assay against U2OS
Type: toxicity, cell-based
Conditions: human
Procedure, shortened: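 Live cells carried four stains from seeding: Hoechst33342, BioTracker Green Microtubule Cytoskeleton Dye, MitoTracker Red and Annexin V Alexa Fluor 680. They were imaged on a CQ1 microscope at 37°C and 5% CO2 after compound addition. Using CellPathfinder machine-learning gating, cells were split into Hoechst high-intensity objects or normal cells, normal cells into healthy, pyknosed or fragmented nuclei, and pyknosed cells into mitotic or apoptotic; tubulin, mitochondrial-mass and membrane-permeability phenotypes are per cents of healthy-nucleus cells.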

[1] = 12 h, 1 µM, compound concentration 1 uM
[2] = 12 h, 10 µM, compound concentration 10 uM
[3] = 24 h, 1 µM, compound concentration 1 uM
[4] = 24 h, 10 µM, compound concentration 10 uM
[5] = 48 h, 1 µM, compound concentration 1 uM
[6] = 48 h, 10 µM, compound concentration 10 uM

COc1ccc(-n2c(C)c([N+](=O)[O-])c3ccc(O)cc32)cc1
Population Apoptotic (%) [1]: 45.24% and 38.46% | Population Fragmented Nuclei (%) [1]: 0.72% and 4.55% | Population Healthy Nuclei (%) [1]: 89.23% and 88.07% | Population Hoechst High Intensity Objects (%) [1]: 0% | Population Membrane Permeable-Phenotype (%) [1]: 2.14% and 5.16% | Population Mitochondria Different-Phenotype (%) [1]: 0.27% and 4.52% | Population Mitotic Cells (%) [1]: 54.76% and 61.54% | Population Normal (%) [1]: 100% | Population Pyknosed Nuclei (%) [1]: 10.05% and 7.39% | Population Tubulin-Different-Phenotype (%) [1]: 0.8% and 1.29% | Total Cell Count [1]: 418 and 176 | Population Apoptotic (%) [2]: 24.32% and 50% | Population Fragmented Nuclei (%) [2]: 1.07% and 1.43% | Population Healthy Nuclei (%) [2]: 90.99% and 84.29% | Population Hoechst High Intensity Objects (%) [2]: 0% | Population Membrane Permeable-Phenotype (%) [2]: 1.42% and 6.78% | Population Mitochondria Different-Phenotype (%) [2]: 0.47% and 5.08% | Population Mitotic Cells (%) [2]: 75.68% and 50% | Population Normal (%) [2]: 100% | Population Pyknosed Nuclei (%) [2]: 7.94% and 14.29% | Population Tubulin-Different-Phenotype (%) [2]: 4.01% and 0% | Population Apoptotic (%) [3]: 52.94% and 48% | Population Fragmented Nuclei (%) [3]: 1.65% and 2.64% | Population Healthy Nuclei (%) [3]: 89.03% and 86.34% | Population Hoechst High Intensity Objects (%) [3]: 0% | Population Membrane Permeable-Phenotype (%) [3]: 0.62% and 4.08% | Population Mitochondria Different-Phenotype (%) [3]: 0.21% and 4.08% | Population Mitotic Cells (%) [3]: 47.06% and 52% | Population Normal (%) [3]: 100% | Population Pyknosed Nuclei (%) [3]: 9.32% and 11.01% | Population Tubulin-Different-Phenotype (%) [3]: 1.03% and 1.53% | Total Cell Count [3]: 547 and 227 | Population Apoptotic (%) [4]: 38.64% and 52.38% | Population Fragmented Nuclei (%) [4]: 2.67% and 2.78% | Population Healthy Nuclei (%) [4]: 90% and 85.56% | Population Hoechst High Intensity Objects (%) [4]: 0% | Population Membrane Permeable-Phenotype (%) [4]: 1.67% and 3.9% | Population Mitochondria Different-Phenotype (%) [4]: 0.37% and 3.25% | Population Mitotic Cells (%) [4]: 61.36% and 47.62% | Population Normal (%) [4]: 100% | Population Pyknosed Nuclei (%) [4]: 7.33% and 11.67% | Population Tubulin-Different-Phenotype (%) [4]: 1.67% and 0% | Population Apoptotic (%) [5]: 36.36% and 48.48% | Population Fragmented Nuclei (%) [5]: 2.25% and 2.47% | Population Healthy Nuclei (%) [5]: 88.75% and 88.46% | Population Hoechst High Intensity Objects (%) [5]: 0% | Population Membrane Permeable-Phenotype (%) [5]: 0.69% and 2.48% | Population Mitochondria Different-Phenotype (%) [5]: 0% and 3.42% | Population Mitotic Cells (%) [5]: 63.64% and 51.52% | Population Normal (%) [5]: 100% | Population Pyknosed Nuclei (%) [5]: 9% and 9.07% | Population Tubulin-Different-Phenotype (%) [5]: 0.58% and 1.24% | Total Cell Count [5]: 978 and 364 | Population Apoptotic (%) [6]: 56.82% and 55.26% | Population Fragmented Nuclei (%) [6]: 3.3% and 3.1% | Population Healthy Nuclei (%) [6]: 87.91% and 83.79% | Population Hoechst High Intensity Objects (%) [6]: 0% | Population Membrane Permeable-Phenotype (%) [6]: 0.91% and 4.12% | Population Mitochondria Different-Phenotype (%) [6]: 0.11% and 3.7% | Population Mitotic Cells (%) [6]: 43.18% and 44.74% | Population Normal (%) [6]: 100% | Population Pyknosed Nuclei (%) [6]: 8.79% and 13.1% | Population Tubulin-Different-Phenotype (%) [6]: 1.7% and 2.88%

Source: ChEMBL document CHEMBL5724801, “EUbOPEN Chemogenomics Library - Multiplex” (2024)
